Source: PubChem BioAssay (several laboratories)
Sampled rows, rich in hits. Any-hit rate of the full collection: about 3.9%.
SR-BI DiI-HDL act – enhances SR-BI lipid uptake from DiI-HDL; AID 504775; 0.096% of 320,000 active; CHO ldlA[mSR-BI] cells, DiI-HDL uptake fluorescence, 3 h; 100 = double the neutral-control signal; activation, % at 12.5 µM;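 active = mean replicate activation of at least 60% and every replicate at or above 60%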;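 note: 0% = median plate neutral-control signal and 100% = twice that signal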
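material = CHO ldlA[mSR-BI] cells | medium = Ham's F12 with 0.5% BSA, HEPES 25 mM, pH 7.4 | reagent = fluorescent DiI-HDL, 10 µg/mL final | compound dosing = single-point compound dose | incubation = 3 h, 37 °C | measured by = bottom-read fluorescence, 550/595 nm | measure = HDL uptake via cellular fluorescence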
SR-BI HDL uptake – blocks mouse SR-BI lipid uptake from DiI-HDL. ldlA[mSR-BI] CHO cells, DiI-HDL uptake fluorescence, 3 h. inhibition, % at 12.5 µM. 0.96% of 320,000 active. AID 488896;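 active = mean replicate inhibition of at least 70% and a set share of replicates each scoring 70 or more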;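 note: 0% = median of neutral control wells and 100% = median of positive control wells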
FXN GAA850 act – activators of GAA850 frataxin (FXN) promoter | HEK293 lucGAA850 FXN promoter luciferase reporter, 24 h; percent of 10 µM SAHA response | activation, % at 6 µM | 0.56% of 360,000 active;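 active = activation above the average of all compounds screened plus 3 SD, cutoff fixed separately per campaign, cut at about 7.5% in these data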;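 note: 0% = DMSO wells and 100% = 10 µM SAHA wells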
AHR act – activates the human aryl hydrocarbon receptor. 2.5% of 320,000 active. AHR-responsive luciferase reporter cells, luminescence. AID 2796. P35869. activation, % at 5 µM; in the data active = activation above about 47%;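 note: 0% = vehicle wells and 100% = reference agonist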
ABCB6 inh MLPCN – blocks the human ABCB6 transporter; Q9NP58; K562-ABCB6 porphyrin accumulation, flow cytometry, 1 h; hits give low values; 0.19% of 360,000 active; fluorescence ratio to DMSO, % at 10 µM;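 active = fluorescence ratio to DMSO below 75%, the collection mean minus 3 SD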;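 note: signal is porphyrin accumulated inside mitochondria; 100% equals median channel fluorescence of DMSO control wells; lower ratio means ABCB6 inhibition with less porphyrin fluorescence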
Target sequence (Q9NP58 whole entry, looked up): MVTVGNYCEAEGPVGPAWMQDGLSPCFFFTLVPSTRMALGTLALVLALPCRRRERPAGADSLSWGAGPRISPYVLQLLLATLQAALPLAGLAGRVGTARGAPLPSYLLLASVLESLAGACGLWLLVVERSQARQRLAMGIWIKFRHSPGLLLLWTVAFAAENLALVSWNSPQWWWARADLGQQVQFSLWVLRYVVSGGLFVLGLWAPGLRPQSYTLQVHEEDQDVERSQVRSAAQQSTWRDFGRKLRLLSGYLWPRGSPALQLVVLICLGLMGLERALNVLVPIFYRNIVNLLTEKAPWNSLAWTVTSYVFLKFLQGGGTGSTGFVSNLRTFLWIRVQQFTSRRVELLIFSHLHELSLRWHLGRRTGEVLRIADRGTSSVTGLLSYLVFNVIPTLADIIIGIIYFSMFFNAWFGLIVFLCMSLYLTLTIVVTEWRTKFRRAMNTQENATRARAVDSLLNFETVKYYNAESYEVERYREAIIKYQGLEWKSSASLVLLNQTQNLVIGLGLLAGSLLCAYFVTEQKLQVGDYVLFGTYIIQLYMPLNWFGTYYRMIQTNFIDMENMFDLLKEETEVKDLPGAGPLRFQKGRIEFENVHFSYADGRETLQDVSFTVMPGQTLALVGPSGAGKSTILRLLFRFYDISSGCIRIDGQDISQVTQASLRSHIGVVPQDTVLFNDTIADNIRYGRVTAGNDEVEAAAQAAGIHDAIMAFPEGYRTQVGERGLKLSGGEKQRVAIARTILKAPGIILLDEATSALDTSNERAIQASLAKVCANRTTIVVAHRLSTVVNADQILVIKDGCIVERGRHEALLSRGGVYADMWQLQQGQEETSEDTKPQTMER
HIF act – HIF pathway transcriptional activation. activation, % at 7.5 µM (by protocol). 0.32% of 300,000 active. U2OS HRE-luciferase reporter, luminescence; normalized: DMSO 0%, desferrioxamine 100%;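 active = mean activation of at least 10% of the iron chelator positive control signal, with at least half of replicates also reaching 10%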
Active calls of the source: *.

How did Cn1c(-c2ccccc2)c(/C=N/NC(=O)c2cccnc2)c2ccccc21 do in these assays?
SR-BI DiI-HDL act: -41; SR-BI HDL uptake: 41; FXN GAA850 act: 0; AHR act: 59*; ABCB6 inh MLPCN: 95; HIF act: 1

Results for O=C(Nc1cccc(Cl)c1)c1ccc(NCCCN2CCOCC2)c([N+](=O)[O-])c1 ?
SR-BI DiI-HDL act: -71; SR-BI HDL uptake: 71*; FXN GAA850 act: 0; AHR act: 15; ABCB6 inh MLPCN: 97; HIF act: 0

What do the screens show for `Nc1nnnn1/N=C/c1ccccc1OCc1ccc(Cl)cc1Cl`?
SR-BI DiI-HDL act: -28; SR-BI HDL uptake: 28; FXN GAA850 act: 6; AHR act: 73*; ABCB6 inh MLPCN: 90; HIF act: 0

What do the screens show for `Cc1cc(NC(=O)CSc2ccc(-c3nc4cc(C)c(C)cc4[nH]3)cn2)no1`?
SR-BI DiI-HDL act: -27; SR-BI HDL uptake: 27; FXN GAA850 act: 2; AHR act: 21; ABCB6 inh MLPCN: 103; HIF act: -2

Results for Cc1nc(N/N=C\c2ccc3c(c2)OCO3)sc1C ?
SR-BI DiI-HDL act: 1; SR-BI HDL uptake: -1; FXN GAA850 act: 5; AHR act: 75*; ABCB6 inh MLPCN: 97; HIF act: 6

How did COc1cc(NC(=S)Nc2ccccn2)cc(OC)c1 do in these assays?
SR-BI DiI-HDL act: 3; SR-BI HDL uptake: -3; FXN GAA850 act: 4; AHR act: 74*; ABCB6 inh MLPCN: 87; HIF act: 1

How did O=C(NCc1ccc(F)cc1)c1cc(-c2cccs2)on1 do in these assays?
SR-BI DiI-HDL act: 21; SR-BI HDL uptake: -21; FXN GAA850 act: 0; AHR act: -2; ABCB6 inh MLPCN: 96; HIF act: 1

Results for O=[N+]([O-])c1cccnc1N/N=C/c1ccccc1O ?
SR-BI DiI-HDL act: -29; SR-BI HDL uptake: 29; FXN GAA850 act: 1; AHR act: -1; ABCB6 inh MLPCN: 92; HIF act: 21*

What do the screens show for `C=CCn1c(NC(=O)c2ccco2)nc2ccccc21`?
SR-BI DiI-HDL act: -4; SR-BI HDL uptake: 4; FXN GAA850 act: 2; AHR act: 68*; ABCB6 inh MLPCN: 98; HIF act: 0

What do the screens show for `COc1cccc(NC(=O)c2ccc3c(c2)OCCO3)c1`?
SR-BI DiI-HDL act: 0; SR-BI HDL uptake: 0; FXN GAA850 act: -1; ABCB6 inh MLPCN: 102; HIF act: -2

How did CCOc1ccccc1CN1CCN(S(C)(=O)=O)CC1 do in these assays?
SR-BI DiI-HDL act: -1; SR-BI HDL uptake: 1; FXN GAA850 act: 0; AHR act: 6; ABCB6 inh MLPCN: 96; HIF act: 14*

Results for CCc1ccc(NC(=O)c2cc(S(=O)(=O)N3CCCC3)c[nH]2)cc1 ?
SR-BI DiI-HDL act: 5; SR-BI HDL uptake: -5; FXN GAA850 act: -1; AHR act: 23; ABCB6 inh MLPCN: 95; HIF act: 0

Results for CC(C)c1nnc(NC(=O)c2ccc3ccccc3c2)s1 ?
SR-BI DiI-HDL act: -27; SR-BI HDL uptake: 27; FXN GAA850 act: 7; AHR act: 19; ABCB6 inh MLPCN: 98; HIF act: 3

What do the screens show for `CCN(CC)c1ccc(C(NC(=O)C(C)C)c2ccc3cccnc3c2O)cc1` (configuration not stated)?
FXN GAA850 act: -9; ABCB6 inh MLPCN: 97

How did CCc1cc(C(=O)N2CCN(c3ncc(C(F)(F)F)cc3Cl)CC2)sc1C do in these assays?
FXN GAA850 act: 0; AHR act: 0; ABCB6 inh MLPCN: 100; HIF act: 2

Results for Cc1ccc2[nH]c(=O)c(CN(Cc3ccco3)C(=O)c3ccncc3)cc2c1 ?
SR-BI DiI-HDL act: 5; SR-BI HDL uptake: -5; FXN GAA850 act: -1; AHR act: 21; ABCB6 inh MLPCN: 94; HIF act: 2

What do the screens show for `Clc1ccc2c(NCc3ccccn3)ncnc2c1`?
SR-BI DiI-HDL act: -2; SR-BI HDL uptake: 2; FXN GAA850 act: 2; AHR act: 59*; ABCB6 inh MLPCN: 94; HIF act: 1

Results for O=C(NCc1cccs1)c1cccnc1SCCS(=O)(=O)c1ccc(C(F)(F)F)cn1 ?
FXN GAA850 act: -1; AHR act: 2; ABCB6 inh MLPCN: 98; HIF act: -1

What do the screens show for `c1ccc([C@H]2CN3C(=N2)Sc2ccccc23)cc1`?
SR-BI DiI-HDL act: 47; SR-BI HDL uptake: -47; FXN GAA850 act: 5; AHR act: 72*; ABCB6 inh MLPCN: 96

Results for C=CCn1c(SCc2nc3ccccc3c(=O)[nH]2)nc2ccccc2c1=O ?
SR-BI DiI-HDL act: 2; SR-BI HDL uptake: -2; FXN GAA850 act: -1; AHR act: 60*; ABCB6 inh MLPCN: 94; HIF act: 0

How did O=C(c1ccccc1)N1CCN(c2ncnc3c2cnn3-c2ccccc2)CC1 do in these assays?
SR-BI DiI-HDL act: -37; SR-BI HDL uptake: 37; FXN GAA850 act: -2; AHR act: 61*; ABCB6 inh MLPCN: 94; HIF act: 1

How did Cc1cc2nc(-c3cccnc3SCC(=O)NC3CC3)[nH]c2cc1C do in these assays?
AHR act: 55*; HIF act: 3

What do the screens show for `CCOC(=O)/C=C(/C)N1N=C(c2ccc(OC)cc2)CC1c1cccc([N+](=O)[O-])c1` (configuration not stated)?
SR-BI DiI-HDL act: -22; SR-BI HDL uptake: 22; FXN GAA850 act: 5; AHR act: -1; ABCB6 inh MLPCN: 96; HIF act: 2

How did CCc1ccccc1NC(=O)Nc1ccon1 do in these assays?
SR-BI DiI-HDL act: -17; SR-BI HDL uptake: 17; FXN GAA850 act: 2; ABCB6 inh MLPCN: 92; HIF act: -1

How did Cc1ccc(CNC(=O)c2ccc(N3CCC4(CC3)CC(c3cccc(Br)c3)=NO4)c(NC(=O)c3ccc(Br)cc3)c2)cc1 do in these assays?
SR-BI DiI-HDL act: -2; SR-BI HDL uptake: 2; FXN GAA850 act: -2; AHR act: 4; ABCB6 inh MLPCN: 100

What do the screens show for `O=C(Cc1ccc(Br)cc1)N1CCc2ccccc2C1`?
SR-BI DiI-HDL act: -6; SR-BI HDL uptake: 6; FXN GAA850 act: 3; AHR act: -2; ABCB6 inh MLPCN: 95; HIF act: -25

How did CCOC(=O)C(=CNc1ccc(C)cc1C)C(=O)OCC do in these assays?
SR-BI DiI-HDL act: -13; SR-BI HDL uptake: 13; FXN GAA850 act: 1; AHR act: 7; ABCB6 inh MLPCN: 96; HIF act: 1
